From ChEMBL document CHEMBL1151940, “Chemical and biological investigation of cyclopropyl containing diaryl-pyrazole-3-carboxamides as novel and potent cannabinoid type 1 receptor antagonists” (J Med Chem, 2009)

Assays:
Cannabinoid receptor 1 = Cannabinoid receptor 1 (Rattus norvegicus, UniProt P20272); experiment: Displacement of [3H]SR141716A from CB1 receptor in rat cerebellum by scintillation spectrometry; type: tissue-based
Mus musculus [1] = experiment: Inhibition of WIN-55212-2-induced hypothermia in po dosed CD1 mouse assessed as rectal temperature administered 15 mins prior to WIN-55212 challenge measured after 45 mins post-induction; type: functional
How it was run: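 Mice were pretreated, then 15 min later given WIN 55,212-2 (3 mg/kg ip) or vehicle; rectal temperature was read 45 min after that. n=8/group. Analysis was one-way ANOVA with Tukey post hoc test. ED50 values were derived for attenuation of hypothermia.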

Mus musculus [2] = experiment: Appetite suppressant activity in fasted CD1 mouse assessed as decrease in palatable chow intake at 10 mg/kg, po administered 1 hr before food consumption measured after 1 hr relative to control; type: functional; parameters: scale not given: the % may be the effect or the level left
How it was run: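 CD1 mice (>25 g) were housed singly for ≥3 days, then fasted 16 h. Compound or vehicle (5% Tween 80) was given orally in the home cage. After 1 h, pre-weighed palatable chow was offered and reweighed 1 h later. Intake was expressed as % difference from control mean (n=8-10/group).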

Mus musculus [3] = experiment: Antiobesity activity in TBU8 high fat diet-induced obese C57/BL6 mouse assessed as decrease in body weight at 3 mg/kg, po administered once daily for 14 days relative to fat control; type: functional, C57Bl/6; parameters: scale not given: the % may be the effect or the level left
Mus musculus [4] = experiment: Antiobesity activity in TBU8 high fat diet-induced obese C57/BL6 mouse assessed as decrease in body weight at 10 mg/kg, po administered once daily for 14 days relative to fat control; type: functional, C57Bl/6; parameters: scale not given: the % may be the effect or the level left
Mus musculus [5] = experiment: Antiobesity activity in TBU8 high fat diet-induced obese C57/BL6 mouse assessed as decrease in body weight at 30 mg/kg, po administered once daily for 14 days relative to fat control; type: functional, C57Bl/6; parameters: scale not given: the % may be the effect or the level left
Mus musculus [6] = experiment: Antiobesity activity in TBU8 high fat diet-induced obese C57/BL6 mouse assessed as decrease in obese-induced elevated serum cholesterol level at 30 mg/kg, po administered once daily for 14 days relative to fat control; type: functional, C57Bl/6; parameters: scale not given: the % may be the effect or the level left
Mus musculus [7] = experiment: Antiobesity activity in po dosed TBU8 high fat diet-induced obese C57/BL6 mouse assessed as decrease in body weight administered once daily for 14 days; type: functional, organism-based; conditions: C57Bl/6
How it was run: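 TBU8 high-fat diet fed mice brought to about 60% excess body weight over lean controls (usually 6-8 weeks), isolated and grouped (n=8) balanced by body weight; 3-day habituation with daily tap water, then oral dosing once daily for 14 days against vehicle-treated fat controls; body weight taken at day 14; differences versus fat and lean controls tested.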

Mus musculus [8] = experiment: Antiobesity activity in TBU8 high fat diet-induced obese C57/BL6 mouse assessed as serum cholesterol level at 3 mg/kg, po administered once daily for 14 days (reference value: 5.35+/-0.12 […]); type: functional, C57Bl/6
Mus musculus [9] = experiment: Antiobesity activity in TBU8 high fat diet-induced obese C57/BL6 mouse assessed as serum triglyceride level at 3 mg/kg, po administered once daily for 14 days (reference value: 1.42+/-0.04 […]); type: functional, C57Bl/6
Mus musculus [10] = experiment: Antiobesity activity in TBU8 high fat diet-induced obese C57/BL6 mouse assessed as serum HDL-cholesterol level at 3 mg/kg, po administered once daily for 14 days (Rvb=4.42+/-0.08 […]); type: functional, C57Bl/6
Mus musculus [11] = experiment: Antiobesity activity in TBU8 high fat diet-induced obese C57/BL6 mouse assessed as serum LDL-cholesterol level at 3 mg/kg, po administered once daily for 14 days (Rvb=0.84+/-0.03 […]); type: functional, C57Bl/6
Mus musculus [12] = experiment: Antiobesity activity in TBU8 high fat diet-induced obese C57/BL6 mouse assessed as serum glucose level at 3 mg/kg, po administered once daily for 14 days (reference value: 9.52+/-0.38 […]); type: functional, C57Bl/6
Mus musculus [13] = experiment: Antiobesity activity in TBU8 high fat diet-induced obese C57/BL6 mouse assessed as body weight at 3 mg/kg, po administered once daily for 14 days (Rvb=41.90 g); type: functional, C57Bl/6
Mus musculus [14] = experiment: Antiobesity activity in TBU8 high fat diet-induced obese C57/BL6 mouse assessed as serum cholesterol level at 10 mg/kg, po administered once daily for 14 days (reference value: 5.35+/-0.12 […]); type: functional, C57Bl/6
Mus musculus [15] = experiment: Antiobesity activity in TBU8 high fat diet-induced obese C57/BL6 mouse assessed as serum triglyceride level at 10 mg/kg, po administered once daily for 14 days (reference value: 1.42+/-0.04 […]); type: functional, C57Bl/6
Mus musculus [16] = experiment: Antiobesity activity in TBU8 high fat diet-induced obese C57/BL6 mouse assessed as body weight at 10 mg/kg, po administered once daily for 14 days (Rvb=41.90 g); type: functional, C57Bl/6
Mus musculus [17] = experiment: Antiobesity activity in TBU8 high fat diet-induced obese C57/BL6 mouse assessed as serum LDL-cholesterol level at 10 mg/kg, po administered once daily for 14 days (Rvb=0.84+/-0.03 […]); type: functional, C57Bl/6
Mus musculus [18] = experiment: Antiobesity activity in TBU8 high fat diet-induced obese C57/BL6 mouse assessed as serum glucose level at 10 mg/kg, po administered once daily for 14 days (reference value: 9.52+/-0.38 […]); type: functional, C57Bl/6
Mus musculus [19] = experiment: Antiobesity activity in TBU8 high fat diet-induced obese C57/BL6 mouse assessed as serum HDL-cholesterol level at 10 mg/kg, po administered once daily for 14 days (Rvb=4.42+/-0.08 […]); type: functional, C57Bl/6
Mus musculus [20] = experiment: Antiobesity activity in TBU8 high fat diet-induced obese C57/BL6 mouse assessed as body weight at 30 mg/kg, po administered once daily for 14 days (Rvb=41.90 g); type: functional, C57Bl/6
Mus musculus [21] = experiment: Antiobesity activity in TBU8 high fat diet-induced obese C57/BL6 mouse assessed as serum LDL-cholesterol level at 30 mg/kg, po administered once daily for 14 days (Rvb=0.84+/-0.03 […]); type: functional, C57Bl/6
Mus musculus [22] = experiment: Antiobesity activity in TBU8 high fat diet-induced obese C57/BL6 mouse assessed as serum glucose level at 30 mg/kg, po administered once daily for 14 days (reference value: 9.52+/-0.38 […]); type: functional, C57Bl/6
Mus musculus [23] = experiment: Antiobesity activity in TBU8 high fat diet-induced obese C57/BL6 mouse assessed as serum cholesterol level at 30 mg/kg, po administered once daily for 14 days (reference value: 5.35+/-0.12 […]); type: functional, C57Bl/6
Mus musculus [24] = experiment: Antiobesity activity in TBU8 high fat diet-induced obese C57/BL6 mouse assessed as serum triglyceride level at 30 mg/kg, po administered once daily for 14 days (reference value: 1.42+/-0.04 […]); type: functional, C57Bl/6
Mus musculus [25] = experiment: Antiobesity activity in TBU8 high fat diet-induced obese C57/BL6 mouse assessed as serum HDL-cholesterol level at 30 mg/kg, po administered once daily for 14 days (Rvb=4.42+/-0.08 […]); type: functional, C57Bl/6

Cannabinoid receptor 1, sequence (P20272 whole entry): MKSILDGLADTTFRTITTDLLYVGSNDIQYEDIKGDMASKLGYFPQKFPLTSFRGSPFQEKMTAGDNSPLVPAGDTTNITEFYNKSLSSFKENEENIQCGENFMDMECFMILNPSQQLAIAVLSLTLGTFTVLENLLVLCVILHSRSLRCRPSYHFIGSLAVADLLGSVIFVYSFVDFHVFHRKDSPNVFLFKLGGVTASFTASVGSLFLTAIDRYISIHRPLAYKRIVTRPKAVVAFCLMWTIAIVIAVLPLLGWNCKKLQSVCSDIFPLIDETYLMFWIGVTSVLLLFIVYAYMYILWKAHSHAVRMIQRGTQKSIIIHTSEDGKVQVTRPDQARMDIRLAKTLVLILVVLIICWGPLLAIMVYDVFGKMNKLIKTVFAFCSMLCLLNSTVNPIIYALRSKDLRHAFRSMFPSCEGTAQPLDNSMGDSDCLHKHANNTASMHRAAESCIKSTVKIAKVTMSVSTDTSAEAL

Cc1c(C(=O)NN2CCCCC2)nn(-c2ccccc2)c1-c1ccc(C2CC2)cc1
Ki (Cannabinoid receptor 1): 66 nM

O=C(NN1CCCCC1)c1cc(-c2ccc(C3CC3)cc2)n(-c2ccc(Cl)cc2Cl)n1
Ki (Cannabinoid receptor 1): 16 nM

Cc1c(C(=O)NN2CCCCC2)nn(-c2ccc(Cl)cc2Cl)c1-c1ccc(C2CCC2)cc1.Cl
ED50 (Mus musculus [1]): 4 mg/kg | Ki (Cannabinoid receptor 1): 7 nM

Cc1c(C(=O)NN2CCCCC2)nn(-c2ccc(Br)cc2Cl)c1-c1ccc(C2CC2)cc1
Activity (Mus musculus [2]): 54% | ED50 (Mus musculus [1]): 0.22 mg/kg | Activity (Mus musculus [3]): 9% | Activity (Mus musculus [4]): 19% | Activity (Mus musculus [5]): 26% | Activity (Mus musculus [6]): 16% | Ki (Cannabinoid receptor 1): 3 nM | Activity (Mus musculus [7]): Dose-dependent effect

Cc1c(C(=O)NN2CCCCC2)nn(-c2ccccc2Cl)c1-c1ccc(C2CC2)cc1
Ki (Cannabinoid receptor 1): 4 nM

Cc1c(C(=O)NN2CCCCC2)nn(-c2ccc(F)cc2F)c1-c1ccc(C2CC2)cc1
Ki (Cannabinoid receptor 1): 34 nM

Cc1c(C(=O)NN2CCCCC2)nn(-c2ccc(Cl)cc2)c1-c1ccc(C2CC2)cc1
Ki (Cannabinoid receptor 1): 79 nM

Cc1c(C(=O)NN2CCCCC2)nn(-c2ccc(F)cc2Cl)c1-c1ccc(C2CC2)cc1
Ki (Cannabinoid receptor 1): 8 nM

Cc1c(C(=O)NN2CCCCC2)nn(-c2ccc(Cl)cc2F)c1-c1ccc(C2CC2)cc1
Ki (Cannabinoid receptor 1): 14 nM

Cc1c(C(=O)NN2CCCCC2)nn(-c2ccccc2F)c1-c1ccc(C2CC2)cc1
Ki (Cannabinoid receptor 1): 11 nM

Cc1c(C(=O)NN2CCCCC2)nn(-c2ccc(Cl)cc2Cl)c1-c1ccc(C2CC2)cc1
Ki (Cannabinoid receptor 1): 3 nM

COc1c(C(=O)NN2CCCCC2)nn(-c2ccc(Cl)cc2Cl)c1-c1ccc(C2CC2)cc1
Ki (Cannabinoid receptor 1): 3 nM

C[C@H](NC(=O)C(C)(C)Oc1ccc(C(F)(F)F)cn1)[C@@H](Cc1ccc(Cl)cc1)c1cccc(C#N)c1 [TARANABANT]
Activity (Mus musculus [8]): 5.01 mM | Activity (Mus musculus [9]): 1.44 mM | Activity (Mus musculus [10]): 4.16 mM | Activity (Mus musculus [11]): 0.82 mM | Activity (Mus musculus [12]): 9.11 mM | Activity (Mus musculus [13]): 33.7 g

Cc1c(C(=O)NN2CCCC2)nn(-c2ccccc2)c1-c1ccc(C2CC2)cc1
Ki (Cannabinoid receptor 1): 121 nM

CCc1c(C(=O)NN2CCCCC2)nn(-c2ccc(Cl)cc2Cl)c1-c1ccc(C2CC2)cc1
Activity (Mus musculus [2]): 47% | ED50 (Mus musculus [1]): 0.84 mg/kg | Activity (Mus musculus [3]): 8% | Activity (Mus musculus [4]): 15% | Activity (Mus musculus [5]): 22% | Activity (Mus musculus [6]): 19% | Ki (Cannabinoid receptor 1): 4 nM | Activity (Mus musculus [7]): Dose-dependent effect

Cc1c(C(=O)NN2CCCCC2)nn(-c2ccc(F)cc2)c1-c1ccc(C2CC2)cc1
Ki (Cannabinoid receptor 1): 190 nM

Cc1c(C(=O)NN2CCCCC2)nn(-c2ccc(Cl)cc2Cl)c1-c1ccc(C2CCCCC2)cc1
ED50 (Mus musculus [1]): > 3 mg/kg | Ki (Cannabinoid receptor 1): 13 nM

CCc1c(C(=O)NN2CCCC2)nn(-c2ccc(Cl)cc2Cl)c1-c1ccc(C2CC2)cc1
Activity (Mus musculus [2]): 49% | Activity (Mus musculus [14]): 4.56 mM | ED50 (Mus musculus [1]): 0.84 mg/kg | Activity (Mus musculus [15]): 1.3 mM | Activity (Mus musculus [3]): 8% | Activity (Mus musculus [16]): 35.6 g | Activity (Mus musculus [17]): 0.68 mM | Activity (Mus musculus [4]): 15% | Activity (Mus musculus [5]): 21% | Activity (Mus musculus [18]): 8.79 mM | Activity (Mus musculus [19]): 3.9 mM | Activity (Mus musculus [6]): 36% | Ki (Cannabinoid receptor 1): 4 nM | Activity (Mus musculus [7]): Dose-dependent effect

Cc1c(C(=O)NN2CCCCC2)nn(-c2ccc(Cl)cc2Cl)c1-c1ccc(C2CCCC2)cc1
ED50 (Mus musculus [1]): ≥ 3 mg/kg | Ki (Cannabinoid receptor 1): 15 nM

CCNC1(C(N)=O)CCN(c2ncnc3c2nc(-c2ccccc2Cl)n3-c2ccc(Cl)cc2)CC1 [OTENABANT]
Activity (Mus musculus [20]): 36.6 g | Activity (Mus musculus [21]): 0.85 mM | Activity (Mus musculus [22]): 9.45 mM | Activity (Mus musculus [23]): 5.34 mM | Activity (Mus musculus [24]): 1.32 mM | Activity (Mus musculus [25]): 4.4 mM

Cc1c(C(=O)NN2CCCCC2)nn(-c2ccc(Cl)cc2Cl)c1-c1ccc(Cl)cc1 [RIMONABANT]
Activity (Mus musculus [2]): 50% | Activity (Mus musculus [14]): 5.35 mM | ED50 (Mus musculus [1]): 0.41 mg/kg | Activity (Mus musculus [15]): 1.18 mM | Activity (Mus musculus [3]): 9% | Activity (Mus musculus [16]): 35.6 g | Activity (Mus musculus [17]): 0.82 mM | Activity (Mus musculus [4]): 15% | Activity (Mus musculus [5]): 24% | Activity (Mus musculus [18]): 8.84 mM | Activity (Mus musculus [19]): 4.4 mM | Activity (Mus musculus [6]): 0% | Activity (Mus musculus [7]): Dose-dependent effect
